Data set [1] can be described thus: Half life in Swiss mouse plasma at 1 ug/ml by UPLC-MS analysis. The format is ADME, cell-free. The procedure, abridged: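 Fresh whole blood from non-fasted male Swiss outbred mice; plasma separated by centrifugation. Compound spiked to 1 μg/mL final (0.2% DMSO, 0.4% acetonitrile), kept at 37 °C; aliquots taken over 4 h (n=3 per time point), snap-frozen, protein precipitated with acetonitrile, UPLC-MS (ESI+) against matrix calibration standards. Exponential decay fit gives k; half-life = ln(2)/k.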

Data set [2] concerns Plasmodium falciparum. Put plainly: Antimalarial activity against synchronized ring stage CQ-sensitive Plasmodium falciparum 3D7 infected in human erythrocytes incubated for 24 hrs followed by compound washout and subsequent compound addition and measured after 48 hrs by YOYO-1 probe-based flow cytometry. The format is functional, organism-based. A general note: Flow cytometry measures light scatter and fluorescence of single cells or particles in a stream.

Data set [3] is described as follows: Half life in Swiss mouse blood at 1 ug/ml by UPLC-MS analysis. The format is ADME, tissue-based. As to conditions: whole blood.
Data set [4] deals with T1, Falcipain 2 (Plasmodium falciparum, UniProt Q9N6S8).
T1 sequence (Q9N6S8 whole entry): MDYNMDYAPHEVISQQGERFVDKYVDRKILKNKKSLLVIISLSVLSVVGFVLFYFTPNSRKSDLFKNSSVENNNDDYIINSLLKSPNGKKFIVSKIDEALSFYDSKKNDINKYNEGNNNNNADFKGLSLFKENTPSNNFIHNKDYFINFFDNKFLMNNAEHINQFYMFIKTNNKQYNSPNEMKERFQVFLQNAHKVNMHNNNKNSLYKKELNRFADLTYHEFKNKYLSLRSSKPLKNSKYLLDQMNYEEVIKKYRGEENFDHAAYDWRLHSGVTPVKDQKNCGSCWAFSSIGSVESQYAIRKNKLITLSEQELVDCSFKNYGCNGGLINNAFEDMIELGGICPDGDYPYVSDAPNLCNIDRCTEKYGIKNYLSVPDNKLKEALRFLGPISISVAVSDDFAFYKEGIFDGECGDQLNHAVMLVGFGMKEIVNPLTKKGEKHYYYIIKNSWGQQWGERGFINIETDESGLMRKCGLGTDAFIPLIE
The data set can be described thus: Inhibition of Plasmodium falciparum N-terminal His6-tagged falcipain-2 (35 residues) expressed in Escherichia coli M15 pREP4 using Z-Lue-Arg-AMC as substrate measured after 30 mins by spectrofluorometric method. Summed up:
(§1)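 Recombinant heterologously expressed FP2 or FP3; inhibition measured by continuous kinetic cleavage of fluorogenic substrate Z-Leu-Arg-AMC.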

Data set [5] is described as follows: Drug metabolism in mouse liver microsomes assessed as N-demethylation at 10 uM measured after 60 mins in presence of NADPH-generating system by UPLC-MS analysis. The class given is ADME, Microsome. The conditions noted are these: 1 h.
Data set [6] has as its system Plasmodium falciparum. Put plainly: Antimalarial activity against synchronized ring stage CQ-resistant Plasmodium falciparum W2 infected in human erythrocytes incubated for 24 hrs followed by compound washout and subsequent compound addition and measured after 48 hrs by YOYO-1 probe-based flow cytometry. The format is functional, organism-based.
Data set [7] relates to HEK293. The data set can be described thus: Cytotoxicity against HEK293 cells assessed as reduction in cell viability at 25 uM measured after 18 hrs by alamar blue assay. As to conditions: human, hek293, 18 h. The class given is cell-based. Background: Resazurin is reduced to fluorescent resorufin, in cell work by metabolically active cells.
Data set [8] has as its system Plasmodium falciparum. The data set can be described thus: Induction of morphological changes in synchronized ring stage Plasmodium falciparum W2 infected in human erythrocytes assessed as swollen food vacuoles with accumulated hemoglobin at 300 nM measured after 36 hrs by Giemsa staining-based photomicrographic method. The class given is functional, organism-based. Summed up:
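Synchronized W2 P. falciparum cultures exposed from ring stage for 36 h to compound (4.5–10,000 nM range), with E-64 and 0.1% DMSO controls; thin smears methanol-fixed, Giemsa-stained and photographed.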

Data set [9] concerns Plasmodium berghei. Put plainly: Antimalarial activity against Plasmodium berghei ANKA infected in specific pathogen-free C57BL/6 mouse assessed as reduction in parasitemia at 25 to 50 mg/kg, ip administered at 72 hrs post-infection and measured daily up to 35 days post-infection by rapid staining-based microscopic analysis. The class given is functional, organism-based. The procedure, abridged: (§2)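 Peters 4-day suppressive test: female C57BL/6 mice, 8–9 weeks old, inoculated i.p. with 10^6 PbA-parasitized red cells in 200 µL Alsever's medium. Compound in DMSO diluted in saline (50, 25, 12.5, 6.25 mg/kg) or vehicle, 200 µL i.p. at 4, 24, 48 and 72 h. Daily tail-vein smears, Rapid Stain, % parasitemia by microscopy; cure = healthy, no parasitemia at day 35; 5 mice/group, mean ± SEM.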

Data set [10] has as its target T2, Cysteine protease falcipain-3 (Plasmodium falciparum, UniProt Q9NAW4).
T2 sequence (Q9NAW4 whole entry): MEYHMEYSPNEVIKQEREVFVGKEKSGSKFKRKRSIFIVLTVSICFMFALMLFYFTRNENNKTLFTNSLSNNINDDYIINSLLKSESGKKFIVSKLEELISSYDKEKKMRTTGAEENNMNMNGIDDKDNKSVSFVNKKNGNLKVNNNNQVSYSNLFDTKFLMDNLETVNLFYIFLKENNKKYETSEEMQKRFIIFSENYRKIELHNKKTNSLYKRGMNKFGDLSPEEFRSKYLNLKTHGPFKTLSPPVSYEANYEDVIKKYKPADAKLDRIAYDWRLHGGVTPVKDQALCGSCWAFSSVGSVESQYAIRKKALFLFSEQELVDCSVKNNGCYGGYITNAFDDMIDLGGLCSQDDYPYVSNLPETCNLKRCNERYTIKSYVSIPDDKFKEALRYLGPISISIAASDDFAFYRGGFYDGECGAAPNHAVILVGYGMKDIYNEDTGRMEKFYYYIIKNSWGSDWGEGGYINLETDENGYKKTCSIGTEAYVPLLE
Put plainly: Inhibition of Plasmodium falciparum N-terminal His-tagged falcipain-3 (33 residues) expressed in Escherichia coli M15 pREP4 using Z-Leu-Arg-AMC as substrate measured after 30 mins by spectrofluorometric method. The procedure, abridged:
as §1

A short description of data set [11]: Drug metabolism in human liver microsomes assessed as N-demethylation at 10 uM measured after 60 mins in presence of NADPH-generating system by UPLC-MS analysis. The class given is ADME, Microsome. As to conditions: 1 h.
Data set [12] in a line: Intrinsic clearance in mouse liver microsomes assessed per mg protein at 1 uM measured after 60 mins in presence of NADPH-generating system by UPLC-MS analysis. The class given is ADME, Microsome. As to conditions: read-out: CLH. A general note: Liver microsomes are vesicles of endoplasmic reticulum, rich in cytochrome P450 enzymes.
For data set [13], the system named is Plasmodium berghei. Put plainly: Antimalarial activity against Plasmodium berghei ANKA infected in specific pathogen-free C57BL/6 mouse assessed as reduction in parasitemia at 100 mg/kg, po administered once daily for 4 days measured up to 35 days post-infection by rapid staining-based microscopic analysis. The format is functional, organism-based. Summed up: (§3)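 Female C57BL/6 mice, 8–9 weeks old, inoculated i.p. with 10^6 P. berghei ANKA-parasitized red cells. Compound dissolved in DMSO, diluted in 154 mM NaCl, given by oral gavage at 100 mg/kg on days 4, 5, 6 and 7 post-infection. Tail-vein thin smears stained with Rapid Stain, % parasitemia by microscopy; mice euthanized at signs of severe disease.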

Data set [14] has as its system Plasmodium berghei. The data set can be described thus: Antimalarial activity against Plasmodium berghei ANKA infected in specific pathogen-free C57BL/6 mouse assessed as reduction in disease severity at 100 mg/kg, po administered once daily for 4 days measured up to 35 days post-infection by rapid staining-based microscopic analysis. The format is functional, organism-based. The procedure, abridged: as §3

The test system of data set [15] is Plasmodium berghei. The data set can be described thus: Antimalarial activity against Plasmodium berghei ANKA infected in specific pathogen-free C57BL/6 mouse assessed as reduction in parasitemia at […] to 12.5 mg/kg, ip administered at 72 hrs post-infection and measured daily up to 35 days post-infection by rapid staining-based microscopic analysis. The class given is functional, organism-based. The procedure, abridged: as §2

In data set [16] the test system is Plasmodium berghei. Put plainly: Antimalarial activity against Plasmodium berghei ANKA infected in specific pathogen-free C57BL/6 mouse assessed as mouse survival at 25 to 50 mg/kg, ip administered at 72 hrs post-infection by rapid staining-based microscopic analysis.
Data set [17] concerns Plasmodium berghei. The data set can be described thus: Antimalarial activity against Plasmodium berghei ANKA infected in specific pathogen-free C57BL/6 mouse assessed as reduction in parasitemia at 50 mg/kg, ip administered once daily for 4 days measured up to 35 days post-infection by rapid staining-based microscopic analysis. The format is functional, organism-based. The procedure, abridged: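 Established-infection model: female C57BL/6 mice inoculated i.p. with 10^6 PbA-parasitized red cells; compound in DMSO diluted in saline given i.p. at 50 mg/kg on days 4, 5, 6 and 7 post-infection, chloroquine 50 mg/kg as comparator, vehicle controls; 7 mice per group. Tail-vein smears, % parasitemia by microscopy, mean ± SEM; survival recorded.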

A short description of data set [18]: Drug metabolism in mouse liver microsomes assessed as N,N-bis-demethylation at 10 uM measured after 60 mins in presence of NADPH-generating system by UPLC-MS analysis. The class given is ADME, Microsome. As to conditions: 1 h.
Data set [19] in a line: Drug metabolism in human liver microsomes assessed as N,N-bis-demethylation at 10 uM measured after 60 mins in presence of NADPH-generating system by UPLC-MS analysis. The format is ADME, Microsome. The conditions noted are these: 1 h.
Data set [20] relates to Plasmodium berghei. The data set can be described thus: Antimalarial activity against Plasmodium berghei ANKA infected in specific pathogen-free C57BL/6 mouse assessed as reduction in parasitemia at 12.5 to 50 mg/kg, ip administered at 72 hrs post-infection and measured daily up to 35 days post-infection by rapid staining-based microscopic analysis. The class given is functional, organism-based. The procedure, abridged: as §2

Experimental findings from ChEMBL document CHEMBL4350969, “Falcipain Inhibitors Based on the Natural Product Gallinamide A Are Potent in Vitro and in Vivo Antimalarials” (J Med Chem, 2019) are described below.

Molecules are shown by their SMILES. Calls of active or inactive are those of the source. The calls are words filed in the database; no cut-off is given here. A value given as a limit tells only on which side of the number the result lay.

One may read the half-life as the time in which the quantity being followed falls by half. As a reminder, the IC50 is the concentration that inhibits the measured activity by half. Low readings indicate greater potency in that assay, high ones weaker potency in that assay.

In the case of `COC1=CC(=O)N(C(=O)/C=C/[C@H](C)NC(=O)[C@H](CC(C)C)NC(=O)[C@H](CC(C)C)NC(=O)C2CCN(C)CC2)[C@H]1Cc1c[nH]c2ccccc12.O=C(O)C(F)(F)F`, the half-life at 1 ug/ml in data set [1] was 1.37 h; in data set [3] it was 0.283 h. The IC50 in [2] amounted to 42 nM; in [4], 29 nM; in [6] it was 49 nM; in [10] it was 79 nM. The Drug metabolism entry in data set [5] and in data set [11] was “Metabolite_Detected” throughout. The Activity result in data set [7] is given as “Non-Toxic”. In addition, the outcome in [8] and in data set [9] was Active.
Consider `COC1=CC(=O)N(C(=O)/C=C/[C@H](CCc2ccccc2)NC(=O)[C@H](CC(C)C)NC(=O)[C@H](CC(C)C)NC(=O)[C@H](C(C)C)N(C)C)[C@H]1Cc1c[nH]c2ccccc12.O=C(O)C(F)(F)F`, for which, in [12], the microsomal CLint at 1 µM was 787 µL/min/mg. The outcome in data set [13], in [14], in [15], in data set [17] and in [8] was Active. Moreover, the half-life at 1 ug/ml worked out at 6.22 h in data set [1] and 4.55 h in data set [3]. The concentration for half-maximal inhibition (IC50) was determined as 1 nM in [2], 33 nM in data set [4], 4 nM in data set [6] and 112 nM in data set [10]. Also, the Survival in data set [16] was >35 days. Further, the Activity entry in data set [7] is “Non-Toxic”. Further, the Drug metabolism result in data set [18] and in data set [19] was “Metabolite_Detected” each time.
In the case of `COC1=CC(=O)N(C(=O)/C=C/[C@H](C)NC(=O)[C@H](CC(C)C)NC(=O)[C@H](CC2CCCCC2)NC(=O)C2CCN(C)CC2)[C@H]1Cc1c[nH]c2ccccc12.O=C(O)C(F)(F)F`, the half-life at 1 ug/ml in data set [1] was 2.1 h; in data set [3] it was 0.683 h. Also, the result in data set [20] and in [8] was Active. Besides, the IC50 in data set [2] was 26 nM; in data set [4], 31 nM; in [6], 28 nM; in [10] it was 117 nM. Further, the Drug metabolism result in data set [5] and in data set [11] was “Metabolite_Detected” in each case. Further, the Activity result in data set [7] is reported as “Non-Toxic”.
